# ChEMBL document CHEMBL1135396, “Synthesis and inotropic activity of 1-(O-aminoalkyloximes) of perhydroindene derivatives as simplified digitalis-like compounds acting on the Na(+),K(+)-ATPase” (J Med Chem, 2002)
# Assays:
# [1] = molecular target: Sodium/potassium-transporting ATPase; assay: 50% displacement of the specific [3H]ouabain binding from the dog kidney Na+/K+ ATPase; assay type: protein-complex assay, Canis lupus familiaris
# How it was run: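 [3H]ouabain binding was measured on isolated, purified dog kidney Na+,K+-ATPase (α1 isoform), with compounds used within 1–4 h of dissolution.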
# Cavia porcellus [2] = organism: Cavia porcellus; assay: Concentration of compound producing 50% of the maximal increase in force of contraction in electrically driven guinea pig left atrium; assay type: functional; conditions: Cardiac atrium
# How it was run: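 Whole guinea pig left atria were paced through platinum electrodes with 1 Hz square-wave pulses (1 ms, twice threshold voltage) and equilibrated for 60 min. Compounds were then added cumulatively, each concentration held until maximal response or arrhythmia. The concentration giving half-maximal increase in contractile force was calculated from concentration–response curves.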
# Cavia porcellus [3] = organism: Cavia porcellus; assay: Concentration of compound to obtain maximum inotropic activity on electrically driven guinea pig left atrium; assay type: functional, Cardiac atrium
# How it was run: (§1)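 Electrically paced guinea pig left atria (platinum electrodes, 1 Hz, 1 ms pulses at twice threshold voltage) were equilibrated for 60 min. Cumulative compound concentrations were then added, each left in contact until maximal response or arrhythmias appeared. Force of contraction was recorded.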
# Cavia porcellus [4] = organism: Cavia porcellus; assay: Maximal increase in force of contraction in electrically driven guinea pig left atrium; assay type: functional, Cardiac atrium; how it was run: as §1
# [5] = molecular target: Sodium/potassium-transporting ATPase; assay: 20% displacement of the specific [3H]ouabain binding from the dog kidney Na+/K+ ATPase; assay type: protein-complex assay, Canis lupus familiaris
# [6] = molecular target: Sodium/potassium-transporting ATPase; assay: 35% displacement of the specific [3H]-ouabain binding from the dog kidney Na+/K+ ATPase; assay type: protein-complex assay, Canis lupus familiaris
# [7] = molecular target: Sodium/potassium-transporting ATPase; assay: 30% displacement of the specific [3H]ouabain binding from the dog kidney Na+/K+ ATPase; assay type: protein-complex assay, Canis lupus familiaris
# [8] = molecular target: Sodium/potassium-transporting ATPase; assay: 45% displacement of the specific [3H]ouabain binding from the dog kidney Na+/K+ ATPase; assay type: protein-complex assay, Canis lupus familiaris
Structure (SMILES),IC50 [1] [µM],also measured
CN(C)CCO/N=C/[C@H]1CC[C@]2(O)C[C@@H](c3ccc(CO)cc3)CC[C@]12C,8,–
C[C@]12CC[C@H](C3CCCCC3)C[C@@]1(O)CC[C@@H]2/C=C/C=N/OCCN,1,EC50 (Cavia porcellus [2]): 15 µM; Concentration giving maximal inotropic effect (Cavia porcellus [3]): 100 µM; Increase (Emax) (Cavia porcellus [4]): 90%
CN(C)CCO/N=C/[C@H]1CC[C@]2(O)C[C@@H](c3ccc(O)cc3)CC[C@]12C,2.5,–
CN(C)CCO/N=C/[C@H]1CC[C@]2(O)C/C(=C\c3ccccc3)CC[C@]12C,8,–
Cc1ccc([C@H]2CC[C@]3(C)[C@@H](/C=N/OCCN(C)C)CC[C@]3(O)C2)cc1,10,–
CN(C)CCO/N=C/[C@H]1CC[C@]2(O)C[C@@H](c3cccc(O)c3)CC[C@]12C,10,–
C[C@]12CC[C@H](C3CCCCC3)C[C@@]1(O)CC[C@@H]2C/C=N\OCCN,1.6,–
Cc1cccc([C@H]2CC[C@]3(C)[C@@H](/C=N/OCCN)CC[C@]3(O)C2)c1,3.2,–
CN(C)CCO/N=C\C[C@H]1CC[C@]2(O)C[C@@H](C3CCCCC3)CC[C@]12C,1.6,–
CN(C)CCCO/N=C/[C@H]1CC[C@]2(O)C[C@@H](C3CCCCC3)CC[C@]12C,3.2,–
CN(C)CCO/N=C/[C@H]1CC[C@]2(O)C[C@H](CC3CCCCC3)CC[C@]12C,100,–
C[C@]12CCCC[C@@]1(O)CC[C@@H]2/C=N/OCCCN,–,IC50 [5]: > 100 µM
C[C@]12CC[C@H](c3cccc(CO)c3)C[C@@]1(O)CC[C@@H]2/C=N/OCCN,2.5,–
C[C@]12CC[C@H](c3ccccc3)C[C@@]1(O)CC[C@@H]2/C=N/N=C(N)N,–,IC50 [6]: > 100 µM
CN(C)CCCCO/N=C/[C@H]1CC[C@]2(O)C[C@@H](C3CCCCC3)CC[C@]12C,10,–
CN(C)CCO/N=C/[C@H]1CC[C@]2(O)C[C@H](c3ccccc3)CC[C@]12C,–,IC50 [7]: > 100 µM
C[C@]12CC[C@H](c3ccc(CO)cc3)C[C@@]1(O)CC[C@@H]2/C=N/OCCN,2.5,–
CN(C)CCO/N=C/[C@H]1CC[C@]2(O)C[C@@H](C3CCCCC3)CC[C@]12C,1.6,EC50 (Cavia porcellus [2]): 12 µM; Concentration giving maximal inotropic effect (Cavia porcellus [3]): 100 µM; Increase (Emax) (Cavia porcellus [4]): 70%
C[C@]12CC[C@H](O)C[C@H]1CC[C@@H]1[C@@H]2CC[C@]2(C)[C@@H](/C=C/C=N/OCCN)CC[C@]12O,0.016,Concentration giving maximal inotropic effect (Cavia porcellus [3]): 0.3 µM; Increase (Emax) (Cavia porcellus [4]): 155%
C[C@]12CC[C@H](C3CCCCC3)C[C@@]1(O)CC[C@@H]2/C=C/C=N/N=C(N)N,16,–
C[C@]12CC[C@H](C3CCCCC3)C[C@@]1(O)CC[C@@H]2C1=CC(=O)OC1,–,IC50 [7]: > 10 µM
CN(C)CCO/N=C/[C@H]1CC[C@]2(O)C[C@@H](c3ccncc3)CC[C@]12C,2.5,–
Cc1cccc([C@H]2CC[C@]3(C)[C@@H](/C=N/OCCN(C)C)CC[C@]3(O)C2)c1,5,–
C[C@]12CC[C@H](C3CCCCC3)C[C@@]1(O)CC[C@@H]2/C=N/OCCCCN,13,–
CN(C)CCO/N=C/[C@H]1CC[C@]2(O)C[C@@H](CC3CCCCC3)CC[C@]12C,4,–
CN(C)CCO/N=C/[C@H]1CC[C@]2(O)C[C@@H](c3cccnc3)CC[C@]12C,13,–

Structure (SMILES),IC50 [1] [µM],also measured
CN(C)CCONC[C@H]1CC[C@]2(O)C[C@@H](c3ccccc3)CC[C@]12C,10,–
CN(C)CCO/N=C/C=C/[C@H]1CC[C@]2(O)C[C@@H](C3CCCCC3)CC[C@]12C,1,EC50 (Cavia porcellus [2]): 20 µM; Concentration giving maximal inotropic effect (Cavia porcellus [3]): 100 µM; Increase (Emax) (Cavia porcellus [4]): 50%
CN(C)CCO/N=C/[C@H]1CC[C@]2(O)CC([C@H]3CC[C@H](O)CC3)CC[C@]12C (some centres not stated),1,–
C[C@]12CC[C@H](C3CCCCC3)C[C@@]1(O)CC[C@@H]2/C=N/OCCCN,0.8,–
CC(/C=N/OCCN(C)C)=C\[C@H]1CC[C@]2(O)C[C@@H](C3CCCCC3)CC[C@]12C,2,–
CN(C)CCO/N=C/CC[C@H]1CC[C@]2(O)C[C@@H](C3CCCCC3)CC[C@]12C,5,–
C[C@]12CC[C@H](O)C[C@H]1CC[C@@H]1[C@@H]2CC[C@]2(C)[C@@H](C3=CC(=O)OC3)CC[C@]12O [DIGITOXIGENIN],–,Concentration giving maximal inotropic effect (Cavia porcellus [3]): 3 µM; Increase (Emax) (Cavia porcellus [4]): 200%
C[C@]12CC[C@H](C3CCCCC3)C[C@@]1(O)CC[C@@H]2CC/C=N/OCCN,3.2,–
C[C@]12CC[C@H](C3CCCCC3)C[C@@]1(O)CC[C@@H]2/C=N/OCCN,1,–
CN(C)CCO/N=C/[C@H]1CC[C@]2(O)C[C@@H](c3ccccc3)CC[C@]12C,3.2,–
CN(C)CCO/N=C/[C@H]1CC[C@]2(O)CC([C@H]3CC[C@@H](O)CC3)CC[C@]12C (some centres not stated),1.6,–
CC(/C=N/N=C(N)N)=C\[C@H]1CC[C@]2(O)C[C@@H](C3CCCCC3)CC[C@]12C,–,IC50 [6]: > 100 µM
CN(C)CCO/N=C/C=C/[C@H]1CC[C@]2(O)[C@@H]3CC[C@@H]4C[C@@H](O)CC[C@]4(C)[C@H]3CC[C@]12C,0.025,Concentration giving maximal inotropic effect (Cavia porcellus [3]): 0.3 µM; Increase (Emax) (Cavia porcellus [4]): 191%
CN(C)CCO/N=C/[C@H]1CC[C@]2(O)C[C@H](Cc3ccccc3)CC[C@]12C,–,IC50 [8]: > 100 µM
CN(C)CCO/N=C/[C@H]1CC[C@]2(O)C[C@@H](Cc3ccccc3)CC[C@]12C,3.2,–
C[C@]12CC[C@H](c3ccccc3)C[C@@]1(O)CC[C@@H]2/C=N/OCCN,4,–
CN(C)CCO/N=C/[C@H]1CC[C@]2(O)[C@@H]3CC[C@@H]4C[C@@H](O)CC[C@]4(C)[C@H]3CC[C@]12C,0.04,Increase (Emax) (Cavia porcellus [4]): 39%
CC(/C=N/OCCN)=C\[C@H]1CC[C@]2(O)C[C@@H](C3CCCCC3)CC[C@]12C,1.3,–
C[C@]12CC[C@H](c3ccccc3)C[C@@]1(O)CC[C@@H]2CNOCCN,20,–
C[C@]12CC[C@H](C3CCCCC3)C[C@@]1(O)CC[C@@H]2/C=N/N=C(N)N,63,–
C[C@H]1O[C@@H](O[C@H]2[C@@H](O)C[C@H](O[C@H]3[C@@H](O)C[C@H](O[C@H]4CC[C@@]5(C)[C@H](CC[C@@H]6[C@@H]5C[C@@H](O)[C@]5(C)[C@@H](C7=CC(=O)OC7)CC[C@]65O)C4)O[C@@H]3C)O[C@@H]2C)C[C@H](O)[C@@H]1O [DIGOXIN],–,Concentration giving maximal inotropic effect (Cavia porcellus [3]): 1 µM; Increase (Emax) (Cavia porcellus [4]): 184%
CN(C)CCO/N=C/[C@H]1CC[C@]2(O)C/C(=C/c3ccccc3)CC[C@]12C,50,–
CN(C)CCO/N=C/[C@H]1CC[C@]2(O)C[C@@H](c3cccc(CO)c3)CC[C@]12C,5,–
Cc1ccc([C@H]2CC[C@]3(C)[C@@H](/C=N/OCCN)CC[C@]3(O)C2)cc1,6.3,–
CN(C)CCO/N=C/[C@H]1CC[C@]2(O)C[C@@H](c3ccc(OCCN(C)C)cc3)CC[C@]12C,1,–
